Screens from PubChem.
Sampled rows, rich in hits. Any-hit rate of the full collection: about 3.1%.
LEDGF integ inh – blocks HIV-1 LEDGF/p75-dependent DNA integration | TR-FRET IN-LEDGF/p75 DNA integration, Eu/Cy5 | inhibition, % at 3.7 µM | actives 0.64% (n = 370,000) | AID 743269;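 active = inhibition above the screen-wide mean plus 3 SD, cut at about 13% in these data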;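 also: signal is the Cy5 over europium emission ratio at 671 and 618 nm; 0% = plate median of compound wells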
UHRF1 MBD2 ctr – human UHRF1 methylated DNA binding inhibitors. Q96T88. UHRF1 binding to methylated oligo, TR-FRET. inhibition, % at 4.4 µM. actives 0.75% (n = 370,000); in the data active = inhibition above about 21%;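 also: UHRF1 SRA domain binding a hemimethylated CpG hairpin DNA probe; 0% = median of test compound wells and 100% = reference inhibitor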
MBD2 DNA inh – inhibitors of human MBD2 binding to methylated oligonucleotide; actives 0.31% (n = 370,000); AID 686964; inhibition, % at 4.4 µM; TR-FRET; Q9UBB5; in the data active = inhibition above about 13%
RBBP9 inhibitor – inhibitors of human serine hydrolase RBBP9. O75884. recombinant RBBP9, FP-Rh probe fluorescence polarization. inhibition, % at 7.94 µM. actives 0.2% (n = 220,000). AID 1515;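 active = inhibition above the campaign mean of all tested compounds plus 3 SD, cut at about 14% in these data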;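 also: plate controls were DMSO wells with RBBP9 for no effect and wells lacking RBBP9 protein for full effect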
Target sequence (O75884 whole entry, looked up): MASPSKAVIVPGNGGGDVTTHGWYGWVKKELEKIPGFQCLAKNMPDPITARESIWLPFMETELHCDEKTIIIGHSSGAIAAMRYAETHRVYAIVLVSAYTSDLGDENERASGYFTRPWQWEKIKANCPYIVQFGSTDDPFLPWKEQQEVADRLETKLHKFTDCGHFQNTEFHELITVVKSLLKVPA
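Test system: recombinant human RBBP9; Timing: 30 min then 45 min, 25 °C; Detection: fluorescence polarization; Control set: RBBP9 with DMSO as uninhibited control, no-protein wells as full inhibition; Compound dosing: one concentration, 7.94 µM nominal, 0.794% DMSO; Probe or stimulus: FP-Rh activity-based probe, 375 nM before mixing.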
ABHD5 PLIN5 PPI – blocks binding of human ABHD5 to perilipin-5. Split G. princeps luciferase complementation, luminescence, 4 h. inhibition, % at 4 µM. actives 0.78% (n = 360,000). AID 602281;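 active = inhibition above the mean inhibition across every tested compound plus 3 SD, cut at about 22% in these data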;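 also: 0% = DMSO only wells and the 100% control is not disclosed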
PRMT1 inh – blocks human protein arginine methyltransferase 1. inhibition, % at 2.79 µM. actives 1.3% (n = 370,000). recombinant PRMT1, activity-based probe fluorescence polarization. Q99873. AID 652257;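 active = inhibition above about 21% made by adding two undisclosed values, limit read from the data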
Target sequence (Q99873 whole entry, looked up): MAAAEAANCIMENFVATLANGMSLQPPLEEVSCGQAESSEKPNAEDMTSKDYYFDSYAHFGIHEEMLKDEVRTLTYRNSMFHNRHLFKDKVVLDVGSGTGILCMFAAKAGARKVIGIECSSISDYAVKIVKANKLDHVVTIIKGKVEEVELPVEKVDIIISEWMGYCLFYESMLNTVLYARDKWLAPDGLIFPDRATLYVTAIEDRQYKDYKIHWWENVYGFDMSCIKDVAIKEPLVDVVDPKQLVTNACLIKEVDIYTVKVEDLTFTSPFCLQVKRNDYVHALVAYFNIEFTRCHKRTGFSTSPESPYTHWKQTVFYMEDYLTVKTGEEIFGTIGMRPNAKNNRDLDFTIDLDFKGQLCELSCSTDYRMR
PRMT1 confirm – PRMT1 (human) inhibition, FP confirmation | inhibition, % at 2.79 µM | shares compounds with PRMT1 inh | actives 42% (n = 3,300) | recombinant His-PRMT1, activity-based probe fluorescence polarization;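 active = mean inhibition across replicates above the hit cutoff derived for the earlier primary screen, cut at about 22% in these data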
An asterisk follows results filed as active; i = inactive; / = no result shown.

SMILES | LEDGF integ inh | UHRF1 MBD2 ctr | MBD2 DNA inh | RBBP9 inhibitor | ABHD5 PLIN5 PPI | PRMT1 inh | PRMT1 confirm
COc1ccc(C2C(C#N)=C(N)OC3=C2C(=O)CC(C)(C)C3)cc1OC (stereo not drawn) | -7 | 4 | 3 | -5 | 1 | 2 | /
COc1ccc(CNC(=O)c2ccc(-n3cncn3)c3ccoc23)cc1OC | -2 | 7 | 4 | / | 6 | 0 | /
COC(=O)c1ccccc1NC(=O)/C=N/O | 2 | 8 | 8 | 4 | 2 | 2 | /
Cc1ccc([N+](=O)[O-])cc1NC(=O)/C=C/C(=O)O | -9 | 40* | -6 | -9 | 1 | 49* | 5
CCn1c(SCC(=O)Nc2ccccc2-c2ccccc2)nnc1-c1ccc(Cl)cc1 | 0 | -1 | 3 | / | / | -3 | /
COc1ccccc1CN(Cc1cc2cc3c(cc2[nH]c1=O)OCCO3)Cc1nnnn1Cc1ccco1 | 5 | -8 | -11 | 1 | -8 | 36* | 2
COc1ccc(-n2c(SCC(=O)Nc3ccccc3OC)nc(O)c(Cc3ccccc3)c2=O)cc1 | -1 | 5 | 5 | / | 5 | 30* | 22*
O=C(CSc1nccc(=O)[nH]1)Nc1ccc(S(=O)(=O)N2CCOCC2)cc1 | 2 | -1 | -4 | -14 | -10 | 49* | 9
Cc1cc(C)c(C(=O)/C=C/c2ccc3c(c2)OCO3)c(=O)[nH]1 | 3 | -5 | 0 | 5 | 2 | -4 | /
Cc1ccc(-c2cn3c(=S)[nH]nc3s2)cc1 | 2 | 2 | -3 | -2 | 0 | 26* | 1
COC(=O)c1nc2n(n1)C(c1cccc(Cl)c1)C1=C(CCCC1=O)N2 (stereo not drawn) | -2 | 1 | -4 | 10 | 3 | 2 | /
O=c1c2ccccc2sn1-c1cc(S(=O)(=O)N2CCOCC2)ccc1N1CCCC1 | -5 | 1 | -5 | 10 | 13 | 88* | 80*
O=C1CC(Sc2nnnn2C2CCCCC2)C(=O)N1c1ccccc1 (stereo not drawn) | 1 | 1 | 5 | -9 | 15 | 75* | 73*
O=C(NCc1cccs1)[C@@H]1CSC2c3ccccc3C(=O)N21 (stereo partly drawn) | -3 | 6 | 1 | -17 | -17 | 26* | 34*
CN(CC(=O)N1CCOCC1)C(=O)CSc1nc2ccccc2s1 | 0 | 6 | 7 | 0 | 0 | 26* | 34*
CC(=O)Nc1ccc(NC(=O)COC(=O)c2ccccc2SCC(=O)N2CCCC2)cc1 | 0 | -1 | -4 | / | 3 | 29* | 24*
COc1cc(C(=O)NCc2nnc(SCC(=O)Nc3nc4ccccc4s3)o2)cc(OC)c1OC | -2 | 1 | 3 | -7 | -4 | 65* | 5
Cc1cc(C)c(NC(=O)/C=C\C(=O)O)c(Cl)c1 | 0 | 1 | 1 | -10 | 7 | 28* | 11
COc1cccc(CNC(=O)C2CCCN(S(=O)(=O)c3c(C)noc3/C=C/N(C)C)C2)c1 (stereo not drawn) | 9 | 3 | 0 | / | 8 | -6 | /
CCc1cc2c(nc1CC)CCCN2S(=O)(=O)c1ccc(C)cc1 | -2 | 0 | -4 | / | / | -4 | /
O=C1CC(NC23CC4CC(CC(C4)C2)C3)C(=O)N1c1ccc2c(c1)OCO2 (stereo not drawn) | 0 | 4 | 0 | -10 | -6 | 65* | 13
COC(=O)[C@]12C[C@H](CC(=O)NCCCCc3ccccc3)C(=O)N(Cc3ccc(Cl)cc3Cl)C1=C[C@H](C(C)(C)C)O[C@@H]2C | -1 | 1 | -3 | / | / | 7 | /
S=C(NCCCN1CCOCC1)NC1CCCC1 | 0 | 0 | 4 | -7 | 0 | 0 | /
CCCN1C(=O)C(NC(C)=O)c2ccccc21 (stereo not drawn) | 2 | 7 | 9 | 0 | -3 | 6 | /
CC(=O)Nc1ccc(SC(C)C(=O)NC(N)=O)cc1 (stereo not drawn) | 1 | 0 | 8 | -4 | -3 | 39* | 31*
SMILES | LEDGF integ inh | UHRF1 MBD2 ctr | MBD2 DNA inh | RBBP9 inhibitor | ABHD5 PLIN5 PPI | PRMT1 inh | PRMT1 confirm
O=C(CSc1nc2ccccc2nc1N1CCOCC1)N1CCN(c2cccc(C(F)(F)F)c2)CC1 | 0 | 0 | 1 | / | / | -1 | /
CCCCCCCCc1nc(=S)[nH][nH]1 | -3 | 3 | -3 | 2 | -2 | 27* | 37*
O=C1CC(Sc2ncccn2)C(=O)N1c1ccccc1C(F)(F)F (stereo not drawn) | -4 | 4 | 5 | 2 | 0 | 51* | 6
COC(=O)[C@]12C[C@H](CC(=O)N3CCN(C(=O)C4CC4)CC3)C(=O)N(Cc3cccc4ccccc34)C1=C[C@H](C(C)(C)C)O[C@@H]2C | -3 | 0 | 0 | / | / | 1 | /
CC(C)(C)NC(=O)C(c1cc2ccccc2o1)n1c(-c2ccc(-c3ccccc3)cc2)nc2ccccc21 (stereo not drawn) | -3 | 3 | 0 | / | 2 | 6 | /
CC[N+]1(C)CCC(O)(c2ccc(OC)cc2)C(C(=O)c2ccc(OC)cc2)C1 (stereo not drawn) | 1 | -4 | 0 | / | 7 | 26* | 13
COc1ccc(NC(=O)CSC2CC(=O)N(c3ccc4c(c3)OCCO4)C2=O)cc1 (stereo not drawn) | 0 | 2 | 5 | -12 | -5 | 36* | 23*
O=C(N[C@@H](Cc1cccnc1)C(=O)N1CCC[C@H]1C(=O)NC1CCCC1)C1CC1 | -3 | 3 | 2 | / | / | 0 | /
COc1ccc2cc(C3CC(c4ccco4)=NN3S(=O)(=O)c3ccccc3)c(Cl)nc2c1 (stereo not drawn) | 10 | -5 | -5 | -9 | -1 | 29* | 2
CN1C(=O)[C@@]2(C3=C(CCCC3=O)OC3=C2C(=O)CC(C)(C)C3)c2ccccc21 | -3 | 0 | 0 | / | / | -1 | /
CN(CCOC(=O)c1cc2ccccc2o1)C1CN(Cc2cn(Cc3cccc(F)c3)nn2)S(=O)(=O)C1 (stereo not drawn) | 0 | 6 | 4 | / | / | 3 | /
Nc1c(C(=O)O)sc2nc(-c3ccccc3)c3c(c12)CCCC3 | -3 | 2 | 4 | -10 | -10 | 27* | 5
COCCNC(=S)c1ccc(Br)cc1 | 0 | 0 | -2 | -2 | -5 | 36* | 8
CC(=O)OCC1=C(C(=O)OC(C)(C)C)N2C(=O)[C@@H](NC(=O)Cc3ccccc3)[C@H]2SC1 | 4 | 2 | -6 | / | 8 | 8 | /
CN(C(=O)COc1ccccc1)c1nnc(-c2cccnc2)s1 | 4 | 5 | 5 | -6 | 1 | 0 | /
CC(C)OC(=O)c1ccc(NCc2cc(O)ccc2O)cc1 | 10 | -4 | -4 | / | 4 | 36* | 30*
COc1ccc(NS(=O)(=O)c2ccc(F)c(Cl)c2)cn1 | 3 | -3 | -6 | / | 1 | 37* | 8
S=C(NCCCN1CCOCC1)NCCCN1CCOCC1 | -3 | 1 | 1 | -7 | 3 | 40* | 58*
O=C1CC(N2CCCCCC2)C(=O)N1c1ccc(F)cc1 (stereo not drawn) | 0 | 0 | 7 | -7 | 5 | 41* | 29*
